Assay [1] has as its system Bel-7402. Briefly: Antiproliferative activity against human Bel7402 cells after 24 hrs by MTT assay. Conditions: Bel-7402, 24 h. The format is functional, cell-based. Summed up: (§1)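 Cells plated at 1 × 10⁴ per well and cultured 24 h at 37 °C, 5% CO₂. Medium then replaced with fresh medium containing compound at varying concentrations, five wells per concentration, and incubated 24 h. MTT (5 mg/mL in phosphate buffer pH 7.4) added for 4 h at 37 °C. Absorbance read at 570 nm, blanked on cell-free medium. IC50 is 50% growth inhibition versus untreated control; mean ± SD, n = 3.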
(In general: Formazan colour is commonly taken as a measure of viable cells.)

Assay [2] has as its system MCF7. Kind of assay: Antiproliferative activity against human MCF7 cells after 24 hrs by MTT assay. It counts as functional, cell-based. The settings on record: MCF7, 24 h. Summed up: as §1

Drawing on ChEMBL document CHEMBL1155264, “Synthesis of substituted-phenyl-1,2,4-triazol-3-thione analogues with modified D-glucopyranosyl residues and their antiproliferative activities” (Eur J Med Chem, 2009), this text covers IC50 for 6 compounds.

A word on the IC50: it is the concentration that gives 50% inhibition. Low values mean higher potency, high ones lower potency.

In the case of `CC(=O)OC[C@H]1O[C@@H](n2nc(-c3ccccc3)n(/N=C/c3ccccc3)c2=S)[C@H](OC(C)=O)[C@@H](OC(C)=O)[C@@H]1OC(C)=O`, the IC50 in assay [1] worked out at 10.7 µM; in assay [2], 18 µM.
Regarding `Oc1ccc(/C=N/n2c(-c3ccccc3)n[nH]c2=S)cc1`, the 50% inhibitory concentration (IC50) in assay [1] was 25.2 µM; in assay [2] it was 29.9 µM.
Consider `S=c1[nH]nc(-c2ccccc2)n1/N=C/c1ccc(Cl)cc1`, for which the IC50 in assay [1] was 24 µM; in assay [2], 30.5 µM.
The like results for `COc1cc(/C=N/n2c(-c3ccccc3)n[nH]c2=S)ccc1O` were, in that order, 19.6 µM and 26.3 µM.
With `S=c1[nH]nc(-c2ccccc2)n1/N=C/c1ccccc1`, the 50% inhibitory concentration (IC50) came to 22.5 µM in assay [1] and 31.8 µM in assay [2].
For the compound `O=c1[nH]cc(F)c(=O)[nH]1` [FLUOROURACIL], the IC50 worked out at 4.7 µM in assay [1] and 4.3 µM in assay [2].
